Measurements reported in ChEMBL document CHEMBL3784921, “Mimicking of Arginine by Functionalized N(ω)-Carbamoylated Arginine As a New Broadly Applicable Approach to Labeled Bioactive Peptides: High Affinity Angiotensin, Neuropeptide Y, Neuropeptide FF, and Neurotensin Receptor Ligands As Examples” (J Med Chem, 2016).
*1 amine or outer side, *2 acyl side, *3 side chain or, on linkers, in order; H or OH if unused. Where a SMILES comes first, the peptide text is derived from it. Bridges are numbered along the chain shown (N, C = ends). Roman numbers before positions name the chains, in order. [ ]: non-standard residue; d: D form. X1 = CCC(=O)NCCCCNC(=O)/N=C(\N)NCCC[C@H](N[*:1])C(=O)[*:2]; X6 = CCC(=O)NCCCCNC(=O)/N=C(/N)NCCC[C@H](N[*:1])C(=O)[*:2]; X3 = NCCOCCOCCNC(=O)/N=C(\N)NCCC[C@H](N[*:1])C(=O)[*:2]; X4 = NCCOCCOCCNC(=O)/N=C(/N)NCCC[C@H](N[*:1])C(=O)[*:2]; X2 = NCCCCNC(=O)/N=C(\N)NCCC[C@H](N[*:1])C(=O)[*:2]; X7 = NCCCCNC(=O)/N=C(/N)NCCC[C@H](N[*:1])C(=O)[*:2]; Suberoyl = O=C(CCCCCCC(=O)[*:2])[*:1]

Key:
[1] = biological target: T1, Type-1 angiotensin II receptor (Homo sapiens, UniProt P30556); test: Displacement of [3H]-Asp-{Nomega-[N-(4-propanoylaminobutyl)aminocarbonyl]}Arg-ValTyr-Ile-His-Pro-Phe-OH Tris(hydrotrifluoroacetate) from human AT1 receptor transfected in CHO cells co-expressing Galpha16-mtAEQ after 2 hrs by liquid scintillation counting; assay type: cell-based
T1 sequence (P30556 whole entry): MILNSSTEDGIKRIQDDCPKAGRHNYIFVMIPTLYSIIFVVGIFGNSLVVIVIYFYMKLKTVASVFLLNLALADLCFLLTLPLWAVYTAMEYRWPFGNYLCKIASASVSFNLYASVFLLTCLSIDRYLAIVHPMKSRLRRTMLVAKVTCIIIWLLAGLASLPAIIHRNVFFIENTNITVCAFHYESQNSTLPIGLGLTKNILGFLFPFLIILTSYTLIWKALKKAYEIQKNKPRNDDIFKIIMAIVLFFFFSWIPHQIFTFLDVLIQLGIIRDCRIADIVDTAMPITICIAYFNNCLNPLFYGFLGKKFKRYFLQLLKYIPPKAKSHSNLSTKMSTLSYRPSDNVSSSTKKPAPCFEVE

[2] = Chemical stability of compound at 200 uM at pH 7 at 21 degC after 24 to 48 hrs by reversed-phase HPLC analysis; assay type: physicochemical; conditions: buffer, pH 7, 200 µM
Method in brief: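 Peptide incubated in phosphate buffer (PBS), pH 7.0, 21 °C, for 24 or 48 h. Remaining intact peptide assessed by reversed-phase HPLC chromatograms.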

[3] = biological target: T1, Type-1 angiotensin II receptor; test: Agonist activity at human AT1 receptor transfected in CHO cells co-expressing Galpha16-mtAEQ assessed as induction of intracellular Ca2+ mobilization by bioluminescence assay; assay type: functional, cell-based
[4] = biological target: Neuropeptide FF receptor 2 (Homo sapiens, UniProt Q9Y5X5); test: Displacement of [3H]EYE from human NPFF2 receptor expressed in CHO cell membranes after 1 hr by liquid scintillation spectrophotometric counting
Neuropeptide FF receptor 2, sequence (Q9Y5X5 whole entry): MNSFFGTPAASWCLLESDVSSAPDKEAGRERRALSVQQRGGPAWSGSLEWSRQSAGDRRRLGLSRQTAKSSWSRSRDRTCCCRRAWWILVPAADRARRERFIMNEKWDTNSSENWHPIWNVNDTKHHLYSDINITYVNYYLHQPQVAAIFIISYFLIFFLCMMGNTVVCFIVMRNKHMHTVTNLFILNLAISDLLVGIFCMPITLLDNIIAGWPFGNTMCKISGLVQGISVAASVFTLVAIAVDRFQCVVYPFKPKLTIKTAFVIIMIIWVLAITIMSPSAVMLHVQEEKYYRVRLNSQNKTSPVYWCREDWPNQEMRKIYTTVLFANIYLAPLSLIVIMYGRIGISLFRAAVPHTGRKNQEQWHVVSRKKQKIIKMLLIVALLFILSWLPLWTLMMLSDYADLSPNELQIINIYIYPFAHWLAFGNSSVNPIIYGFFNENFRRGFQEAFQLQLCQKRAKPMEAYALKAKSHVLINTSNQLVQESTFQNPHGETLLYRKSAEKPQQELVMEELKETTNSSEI

[5] = biological target: T2, Neurotensin receptor type 1 (Homo sapiens, UniProt P30989); test: Displacement of [3H]-{Nomega-[N-(4-propanoylaminobutyl)aminocarbonyl]}Arg-Arg-ProTyr-Ile-Leu-OH Tris(hydrotrifluoroacetate) from NTSR1 in human HT-29 cells after 2 hrs by liquid scintillation counting; assay type: cell-based
T2 sequence (P30989 whole entry, the tested form may be a part): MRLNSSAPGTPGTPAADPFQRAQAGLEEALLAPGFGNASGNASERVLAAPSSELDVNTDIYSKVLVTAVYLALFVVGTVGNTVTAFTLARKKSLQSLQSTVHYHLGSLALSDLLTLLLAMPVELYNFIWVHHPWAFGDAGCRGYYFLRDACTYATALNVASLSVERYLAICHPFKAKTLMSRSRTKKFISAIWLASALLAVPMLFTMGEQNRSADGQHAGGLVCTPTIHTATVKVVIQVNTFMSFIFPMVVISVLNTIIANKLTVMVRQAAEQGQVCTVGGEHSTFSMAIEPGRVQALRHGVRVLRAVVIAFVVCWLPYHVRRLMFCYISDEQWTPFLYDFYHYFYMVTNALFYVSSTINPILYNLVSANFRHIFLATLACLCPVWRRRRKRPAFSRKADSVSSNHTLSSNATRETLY

[6] = biological target: Neurotensin receptor type 2 (Homo sapiens, UniProt O95665); test: Displacement of [3H]NT(8 to 13 residues) from human NTSR2 expressed in HEK293 cell membranes
Neurotensin receptor type 2, sequence (O95665 whole entry, the tested form may be a part): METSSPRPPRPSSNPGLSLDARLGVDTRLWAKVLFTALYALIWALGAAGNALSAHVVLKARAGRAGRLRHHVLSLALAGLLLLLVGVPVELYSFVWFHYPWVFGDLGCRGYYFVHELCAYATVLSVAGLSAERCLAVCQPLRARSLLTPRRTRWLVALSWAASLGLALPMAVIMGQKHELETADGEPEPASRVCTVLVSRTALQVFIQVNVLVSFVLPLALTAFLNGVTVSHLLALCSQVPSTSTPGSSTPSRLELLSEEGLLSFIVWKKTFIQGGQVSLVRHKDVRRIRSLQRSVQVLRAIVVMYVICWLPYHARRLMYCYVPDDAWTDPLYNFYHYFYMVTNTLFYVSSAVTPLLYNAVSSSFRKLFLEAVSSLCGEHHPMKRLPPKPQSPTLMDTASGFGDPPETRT

[7] = biological target: T2, Neurotensin receptor type 1; test: Displacement of [3H]-{Nomega-[N-(4-propanoylaminobutyl)aminocarbonyl]}Arg-Arg-ProTyr-Ile-Leu-OH Tris(hydrotrifluoroacetate) from human NTSR1 transfected in CHO cells co-expressing Galpha16-mtAEQ after 2 hrs by liquid scintillation counting; assay type: cell-based
[8] = biological target: T2, Neurotensin receptor type 1; test: Agonist activity at NTSR1 in human HT-29 cells assessed as induction of intracellular Ca2+ mobilization by fura-2 dye-based spectrofluorimetric analysis; assay type: functional, cell-based
[9] = biological target: Neuropeptide Y receptor type 4 (Homo sapiens, UniProt P50391); test: Displacement of S0586[K4]hpp from human NPY4 receptor expressed in CHO cells co-expressing Gqi5-mtAEQ by flow cytometric analysis; assay type: cell-based
Neuropeptide Y receptor type 4, sequence (P50391 whole entry): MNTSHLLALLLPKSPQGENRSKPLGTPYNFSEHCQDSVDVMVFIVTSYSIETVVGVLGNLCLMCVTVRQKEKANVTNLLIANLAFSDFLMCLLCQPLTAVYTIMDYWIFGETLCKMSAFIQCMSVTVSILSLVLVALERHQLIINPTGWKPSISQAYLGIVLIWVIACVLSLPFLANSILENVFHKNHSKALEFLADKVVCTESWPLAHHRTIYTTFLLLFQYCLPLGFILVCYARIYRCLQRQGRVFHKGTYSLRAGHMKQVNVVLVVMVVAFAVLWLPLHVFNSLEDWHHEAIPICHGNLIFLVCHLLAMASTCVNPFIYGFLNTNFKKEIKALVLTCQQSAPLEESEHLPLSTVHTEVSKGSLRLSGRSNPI

| SMILES | Ki [5] | Ki [9] | Stability [2] | other results |
| --- | --- | --- | --- | --- |
| CC[C@H](C)[C@H](NC(=O)[C@H](Cc1ccc(O)cc1)NC(=O)[C@@H](NC(=O)[C@H](CCCN/C(N)=N/C(=O)NCCOCCOCCN)NC(=O)[C@@H](N)CC(=O)O)C(C)C)C(=O)N[C@@H](Cc1cnc[nH]1)C(=O)N1CCC[C@H]1C(=O)N[C@@H](Cc1ccccc1)C(=O)O.O=C(O)C(F)(F)F.O=C(O)C(F)(F)F.O=C(O)C(F)(F)F.O=C(O)C(F)(F)F (H-D[X3]VYIHPF-OH) | – | – | Stable | Ki [1]: 2.8 nM; EC50 [3]: 2.1 nM |
| CCC(=O)NCCCCNC(=O)/N=C(/N)NCCC[C@H](NC(=O)[C@H](CCC(N)=O)NC(=O)[C@@H]1CCCN1C(=O)[C@H](C)NC(=O)[C@H](C)NC(=O)[C@H](CC(C)C)NC(=O)[C@H](CO)NC(=O)[C@H](Cc1c[nH]c2ccccc12)NC(=O)[C@H](Cc1ccc(O)cc1)NC(=O)[C@@H](N)CCC(=O)O)C(=O)N[C@@H](Cc1ccccc1)C(N)=O.O=C(O)C(F)(F)F.O=C(O)C(F)(F)F (H-EYWSLAAPQ[X6]F-NH2) | – | – | Stable | Ki [4]: 41 nM |
| CC(C)C[C@H](NC(=O)[C@H](CO)NC(=O)[C@H](Cc1c[nH]c2ccccc12)NC(=O)[C@H](Cc1ccc(O)cc1)NC(=O)[C@@H](N)CCC(=O)O)C(=O)N[C@@H](C)C(=O)N[C@@H](C)C(=O)N1CCC[C@H]1C(=O)N[C@@H](CCC(N)=O)C(=O)N[C@@H](CCCN/C(N)=N\C(=O)NCCCCN)C(=O)N[C@@H](Cc1ccccc1)C(N)=O.O=C(O)C(F)(F)F.O=C(O)C(F)(F)F.O=C(O)C(F)(F)F (H-EYWSLAAPQ[X7]F-NH2) | – | – | Stable | Ki [4]: 27 nM |
| CC[C@H](C)[C@H](NC(=O)[C@H](Cc1ccc(O)cc1)NC(=O)[C@@H]1CCCN1C(=O)[C@H](CCCNC(=N)N)NC(=O)[C@@H](N)CCCN/C(N)=N/C(=O)NCCCCN)C(=O)N[C@@H](CC(C)C)C(=O)O.O=C(O)C(F)(F)F.O=C(O)C(F)(F)F.O=C(O)C(F)(F)F.O=C(O)C(F)(F)F (H-[X2]RPYIL-OH) | 0.47 nM | – | Stable | Ki [6]: 0.74 nM; Ki [7]: 0.69 nM; IC50 [5]: 1.35 nM; EC50 ([8]; read-out: EC50): 1.7 nM; EC50 ([8]; read-out: pEC50 (converted)): 1.55 nM |

Further lines, with some results ahead:

| Ki [5] | Ki [9] | SMILES | Stability [2] | other results |
| --- | --- | --- | --- | --- |
| 0.36 nM | – | CC[C@H](C)[C@H](NC(=O)[C@H](Cc1ccc(O)cc1)NC(=O)[C@@H]1CCCN1C(=O)[C@H](CCCN/C(N)=N\C(=O)NCCOCCOCCN)NC(=O)[C@@H](N)CCCNC(=N)N)C(=O)N[C@@H](CC(C)C)C(=O)O (H-R[X4]PYIL-OH) | – | – |
| 0.26 nM | – | CC[C@H](C)[C@H](NC(=O)[C@H](Cc1ccc(O)cc1)NC(=O)[C@@H]1CCCN1C(=O)[C@H](CCCNC(=N)N)NC(=O)[C@@H](N)CCCN/C(N)=N/C(=O)NCCOCCOCCN)C(=O)N[C@@H](CC(C)C)C(=O)O (H-[X3]RPYIL-OH) | – | – |
| – | 7.4 nM | CC(C)C[C@H](NC(=O)[C@H](CCCNC(=N)N)NC(=O)[C@H](Cc1ccc(O)cc1)NC(=O)CCCCCCC(=O)N[C@@H](Cc1ccc(O)cc1)C(=O)N[C@@H](CCCNC(=N)N)C(=O)N[C@@H](CC(C)C)C(=O)N[C@@H](CCCNC(=N)N)C(=O)N[C@@H](Cc1ccc(O)cc1)C(N)=O)C(=O)N[C@@H](CCCNC(=N)N)C(=O)N[C@@H](Cc1ccc(O)cc1)C(N)=O (I: YRLRY-NH2 / II: YRLRY-NH2; linker I:N-II:N via Suberoyl) | – | – |
| – | 3.6 nM | CCC(=O)NCCCCNC(=O)/N=C(\N)NCCC[C@H](NC(=O)[C@H](Cc1ccc(O)cc1)NC(=O)CCCCCCC(=O)N[C@@H](Cc1ccc(O)cc1)C(=O)N[C@@H](CCCNC(=N)N)C(=O)N[C@@H](CC(C)C)C(=O)N[C@@H](CCCNC(=N)N)C(=O)N[C@@H](Cc1ccc(O)cc1)C(N)=O)C(=O)N[C@@H](CC(C)C)C(=O)N[C@@H](CCCNC(=N)N)C(=O)N[C@@H](Cc1ccc(O)cc1)C(N)=O (I: Y[X1]LRY-NH2 / II: YRLRY-NH2; linker I:N-II:N via Suberoyl) | – | – |
| – | 1.5 nM | CC(C)C[C@H](NC(=O)[C@H](CCCNC(=N)N)NC(=O)[C@H](Cc1ccc(O)cc1)NC(=O)CCCCCCC(=O)N[C@@H](Cc1ccc(O)cc1)C(=O)N[C@@H](CCCN/C(N)=N/C(=O)NCCCCN)C(=O)N[C@@H](CC(C)C)C(=O)N[C@@H](CCCNC(=N)N)C(=O)N[C@@H](Cc1ccc(O)cc1)C(N)=O)C(=O)N[C@@H](CCCNC(=N)N)C(=O)N[C@@H](Cc1ccc(O)cc1)C(N)=O (I: Y[X2]LRY-NH2 / II: YRLRY-NH2; linker I:N-II:N via Suberoyl) | – | – |
